CAL PDZ FP-1: human CAL PDZ-peptide interaction inhibition. purified CAL PDZ, TMR-peptide fluorescence polarization, 1 h. 330,000 compounds, 0.02% hits. inhibition, % at 20 µM. Q9HD26;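 active means highest replicate inhibition of at least 40%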;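 further: plate controls were DMSO neutral control wells for no effect and unlabeled competitor peptide control wells for full effect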
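Control set: unlabelled peptide and DMSO controls / Material: purified CerCALP PDZ construct / Timing: 1 h incubation at room temperature before polarization reading / Doses: 20 µM, one dose / Detection: fluorescence polarization (mP)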
PKA-R1A activ: activators of PKA-R1A complex | PKA-R1A dissociation, Cy5-IP20 fluorescence polarization; scaled: DMSO 0%, 113 µM cGMP 100% | activation, % at 11.4 µM | P00514+P68181 | 340,000 compounds, 0.083% hits;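 active means percent activation above the mean of all tested compounds plus 3 SD, cut at about 19% in these data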;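 further: higher means more PKAc released from R1A so a rise in polarization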
CAL PDZ FP-2: CAL PDZ (human) peptide binding inhibition | 300,000 compounds, 0.92% hits | Q9HD26 | purified CAL PDZ, TMR-peptide fluorescence polarization, 1 h | inhibition, % at 24.9 µM;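 active means mean inhibition of at least 30% with at least half of replicates also reaching 30%; inconclusive means no clear call, values can overlap the other calls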;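 further: 0% = DMSO neutral control and 100% = excess unlabeled competitor peptide PRC23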
NTR1 ag: activates human neurotensin receptor 1 | activation, % at 20 µM | AID 493036 | 330,000 compounds, 0.17% hits | NTR1-U2OS beta-arrestin-GFP spot imaging, agonist mode | P30989;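 active means activation at or above 40% of the spot to cytoplasm intensity ratio, with at least 20 cells analyzed; inconclusive means wells under 20 cells, flagged as cytotoxic or low count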;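 further: 0% = DMSO without peptide and 100% = 100 nM NTR1 peptide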
PKA-R2B activ: activators of human PKA-R2B complex. activation, % at 11.4 µM. PKA-R2B holoenzyme dissociation, Cy5-IP20 fluorescence polarization; R2B truncated from residue 108, S112A mutant; 0% DMSO only, 100% 113 µM cGMP. 340,000 compounds, 0.079% hits. P22694+P31323. AID 504700;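 active means activation above a cutoff set at the mean over all compounds plus 3 SD, cut at about 18% in these data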;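 further: higher means more holoenzyme dissociation and a rise in polarization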
dFosB act-1: mouse delta FosB homodimer activation | P13346 | purified delta FosB, TAMRA-CDK5 oligo fluorescence polarization; percent of positive-control signal above neutral wells | activation, % at 25 µM | 340,000 compounds, 0.99% hits | AID 493131;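 active means mean activation above about 17%, with every replicate also reaching it, limit read from the data, passing the limit was not always enough; inconclusive means only one of the two conditions met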
Target sequence (P13346 whole entry, looked up): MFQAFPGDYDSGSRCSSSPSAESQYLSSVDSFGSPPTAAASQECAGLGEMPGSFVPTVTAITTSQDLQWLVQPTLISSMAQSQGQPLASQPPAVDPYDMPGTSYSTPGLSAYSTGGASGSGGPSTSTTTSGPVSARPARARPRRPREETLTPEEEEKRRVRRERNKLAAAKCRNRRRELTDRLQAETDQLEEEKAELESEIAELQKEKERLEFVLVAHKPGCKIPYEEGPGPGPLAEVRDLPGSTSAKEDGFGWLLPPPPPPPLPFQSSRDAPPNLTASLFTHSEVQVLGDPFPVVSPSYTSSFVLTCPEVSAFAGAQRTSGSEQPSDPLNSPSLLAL
dFosB act-2: activators of mouse delta FosB homodimer DNA binding. shares compounds with dFosB act-1. purified delta FosB, TAMRA-CDK5 oligo fluorescence polarization; normalised: neutral wells 0, positive control 100. activation, % at 24.9 µM. 2,400 tested, under 10 active;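 active means highest replicate activation at or above 34% and every replicate reaching that threshold; inconclusive means meets only one of the two criteria; inactive means meets neither criterion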;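 further: higher polarization means more probe DNA bound by delta FosB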
* = called active by the depositor; ? = inconclusive; nt = no result shown. Compounds with a hit are over-represented: about 2% of the library has one in this group of screens.

SMILES	CAL PDZ FP-1	PKA-R1A activ	CAL PDZ FP-2	NTR1 ag	PKA-R2B activ	dFosB act-1	dFosB act-2
Cc1ccc(NC(=O)c2cc(-c3ccc4c(c3)OCO4)on2)cc1	0	0	nt	0	-1	18*	3
Cc1ccc(C(=O)N/N=C/c2ccc(-c3ccccc3[N+](=O)[O-])o2)cn1	-2	-7	0	0	3	2	nt
COc1cc(S(=O)(=O)Nc2ccc3nc(C)sc3c2)ccc1NC(C)=O	-1	-14	1	0	-2	-6	nt
Cc1ccc(NC(=O)Cn2nnc(C(=O)NCc3ccc4c(c3)OCO4)c2N)cc1	-2	12	2	0	10	-4	nt
COC(=O)/C(=C/Nc1ccccc1)[N+](=O)[O-]	-2	4	4	0	10	-6	nt
NC(=O)c1nsc(C(=O)N(c2ccccc2F)C(C(=O)NCc2ccccc2)c2ccc(O)cc2)c1N (centres undefined)	-2	-3	-6	0	-6	32*	4
CC(CN1CCN(C)CC1)OC(=O)c1ccccc1Cl (centres undefined)	-2	-6	-3	-2	2	0	nt
Cc1ccc([N+](=O)[O-])cc1S(=O)(=O)Nc1ccc(OCC(=O)N2CCOCC2)cc1	-2	-1	-5	0	-14	-2	nt
CCC[C@H]1CN(c2ccc(Br)cc2)C(=O)[C@@H]1CC(=O)NC	nt	-2	nt	nt	-2	nt	nt
NC(=O)c1ccc(NC(=O)CSC2=Nc3ccccc3C3CC=NN23)cc1 (centres undefined)	-2	-3	2	3	3	25*	-2
Cc1ccc(NS(=O)(=O)c2ccc(C(=O)OCC(=O)Nc3cc(C)on3)cc2)cc1	-3	-5	-1	nt	8	-10	nt
CC(OC(=O)c1cc2ccccc2cc1O)C(=O)Nc1ccc(S(N)(=O)=O)cc1 (centres undefined)	0	-4	-4	5	-2	25*	0
COC(=O)c1cn(NC(=O)COc2ccc(Cl)cc2)c(=O)c2ccccc12	0	-2	8	0	-6	32*	6
C[C@H](CO)N1C[C@H](C)[C@@H](CN(C)S(=O)(=O)c2ccc(-c3ccccc3)cc2)OCc2cn(nn2)CCCC1=O	nt	6	nt	nt	10	nt	nt
O=C(Nc1cccnc1)c1cccc(-c2cc3ccccc3oc2=O)c1	-3	6	-7	0	4	46*	2
COc1ccc2oc(-c3ccc(C)c(NC(=O)c4ccc(N5CCOCC5)c([N+](=O)[O-])c4)c3)nc2c1	-1	0	nt	7	0	22*	3
CCc1ccc(NC(=O)c2ccc3c(=O)n4c(nc3c2)CCCCC4)cc1	0	-9	-3	10	-11	-10	nt
COc1cc2ccccc2cc1C(=O)N(CCN(C)C)c1nc2c(C)cccc2s1	-4	0	-4	-1	1	29*	6
COc1ccc(-c2ccc(/C=N/NC(=O)c3cccnc3)o2)c([N+](=O)[O-])c1	-1	3	nt	nt	6	50*	-1
C/C(=N\NC(=O)c1nnn(-c2nonc2N)c1C(C)C)c1ccc2ccccc2c1	-2	0	-1	-1	8	41*	-1
O=C(Nc1ccc(N2CCCC2)cc1)c1ccc(Cl)cc1Cl	-1	-4	9	-2	4	0	nt
Cc1cc(N2CCN(C(=O)Nc3ccc(F)cc3F)CC2)c2ccccc2n1	-2	-3	16	-2	4	-9	nt
COc1ccc(-n2c(=S)[nH]c3cc(C(=O)Nc4cc(C(N)=O)ccc4OC)ccc3c2=O)c(OC)c1	-4	-6	-1	0	-2	32*	3
O=C(NCc1ccccc1)Nc1cc(Cl)ccc1Cl	-3	2	-9	4	-1	40*	2
COCCn1cnc2c1c(=O)n(CC(=O)Nc1cc(C)on1)c(=O)n2Cc1ccccc1	0	4	0	1	-4	-8	nt
SMILES	CAL PDZ FP-1	PKA-R1A activ	CAL PDZ FP-2	NTR1 ag	PKA-R2B activ	dFosB act-1	dFosB act-2
CSc1nsc(SC)c1NC(=O)Nc1ccccc1C	-1	-4	4	0	9	33*	7
Cc1cc(OCC(=O)Nc2sc3c(c2C#N)CC(C)(C)NC3(C)C)c(C(C)C)cc1Cl	0	-10	-7	14	5	62*	-1
O=C(Nc1ccc(-c2nc3ccccc3[nH]2)cc1)c1ccc(N2C(=O)CCC2=O)cc1	0	-13	-2	-2	-3	25*	3
Cc1ccc(S(=O)(=O)N(C)c2ccc(OC(=O)CN3C(=O)NC4(CCCC4)C3=O)cc2)cc1C	-2	-9	-2	5	-3	25*	3
c1ccc(CSc2nnc3ccc(-c4ccncc4)nn23)cc1	-4	3	-2	1	-1	-5	nt
CC(C)C[C@@H](CN1CCCC1CN1C(=S)NC[C@@H]1Cc1ccc(O)cc1)N1C[C@H](Cc2ccc(O)cc2)N(CC2CCCCC2)C1=S (some centres undefined)	0	-2	-6	nt	-7	37*	7
CC(=O)NC(=S)Nc1ccc(NC(=O)COc2ccc(Cl)cc2Cl)cc1	-1	-3	3	7	4	73*	-7
NS(=O)(=O)c1ccc(NC(=S)N2CCC(Cc3ccccc3)CC2)cc1	-1	-9	-2	3	-6	0	nt
Cc1ccc(NC(=O)CCC(=O)NNC(=O)COc2cccc3ccccc23)c(C)c1	-2	-2	0	0	12	33*	5
Cc1ccc(CNC(=O)Cn2cnc(C(=O)Nc3ccc(C)c(C)c3)n2)o1	0	6	-5	-1	0	4	nt
O=c1[nH]c(Cn2nnc(-c3ccccc3)n2)nc2scc(-c3ccccc3)c12	-3	-11	nt	2	-5	34*	0
COc1cc2c(cc1OC)-c1cc3ccc(OC)c(OC)c3c[n+]1CC2	-2	1	-1	-1	-3	28*	-3
COc1cc2c(cc1OC)CN(C(=O)c1ccc3nc[nH]c3c1)CC2	-3	-7	10	1	-10	-6	nt
COc1ccc(C)cc1Nc1nc(N)c2ccccc2n1	1	7	1	2	1	27*	1
CN(C)c1ccc(NC(=O)c2ccc(N3CCOCC3)nc2)cc1	0	-8	-1	1	3	-4	nt

Compound activity: PubChem BioAssay, several laboratories
